Compounds with a hit are over-represented: about 7.9% of the library has one in this group of screens.
JNK3 blocker: JNK3 (human) kinase inhibition; P53779; purified JNK3 kinase activity, HTS; inhibition, % at 8 µM; 60,000 tested, 0.61% active; in the data active = inhibition above about 17%
RORA act: activates the human nuclear receptor RORA. P35398. CHO-K1 Gal4-RORA LBD luciferase reporter, luminescence; percent increase over mock-subtracted basal signal. activation, % at 10 µM. 65,000 tested, 1.5% active. AID 560;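 active = activation above the mean of all tested compounds plus 3 SD, cut at about 49% in these data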
SF-1 act: SF-1 (human) activation; CHO-K1 Gal4-SF-1 LBD luciferase reporter; % increase over DMSO SF-1-specific signal; Q13285; activation, % at 10 µM; 65,000 tested, 1.9% active; AID 522;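 active = activation above the mean activation of all tested compounds plus 3 SD, cut at about 50% in these data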
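material = CHO-K1 cells with Gal4–hSF-1 LBD chimera plus Gal4-driven luciferase | compound = 10 µM single point, 1% DMSO | incubation = 20 h compound exposure at 37 °C after 1 h cell settling | measured by = SteadyLite luciferase luminescence | evaluation = percent activation relative to DMSO median and mock-transfected background | control set = DMSO negative control and −SF1 background wells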
D1 mod: allosterically modulates the human D1 dopamine receptor | AID 641 | B-score at 10 µM | P21728 | HEK293 D1, CRE-luciferase, dopamine EC30 potentiation; actives deviate in either direction | 58,000 tested, 5.9% active;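 active = luminescence count or its row- and column-corrected plate score outside the 99.7% band of the plate's sample wells, on either side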
Target sequence (P21728 whole entry, looked up): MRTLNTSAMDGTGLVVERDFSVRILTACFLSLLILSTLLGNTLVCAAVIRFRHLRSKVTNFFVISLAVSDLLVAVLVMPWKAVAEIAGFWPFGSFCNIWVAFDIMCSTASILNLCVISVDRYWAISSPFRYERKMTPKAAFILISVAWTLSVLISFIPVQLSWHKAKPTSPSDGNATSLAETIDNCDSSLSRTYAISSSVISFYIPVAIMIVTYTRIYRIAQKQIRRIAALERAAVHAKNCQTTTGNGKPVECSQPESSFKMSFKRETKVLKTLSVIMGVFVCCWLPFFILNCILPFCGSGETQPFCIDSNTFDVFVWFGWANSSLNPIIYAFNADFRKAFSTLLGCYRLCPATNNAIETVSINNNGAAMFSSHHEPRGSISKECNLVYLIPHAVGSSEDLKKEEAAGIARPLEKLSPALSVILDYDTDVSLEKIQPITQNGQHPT
HEK293 NFkB inh: lowers PMA/ionomycin-induced NF-kB signal in HEK293 cells; HEK-293 NF-kB luciferase reporter, luminescence; inhibition, % at 3 µM; 62,000 tested, 0.21% active; AID 465;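 active = inhibition above the mean of all tested compounds plus 3 SD, cut at about 40% in these data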
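Timing: 1 h pretreatment, 16 h stimulation, 37 °C; system: HEK-293 cells with stable firefly luciferase reporter driven by four HIV NF-kB elements; doses: 3 µM once, 0.30% DMSO; measured by: luciferase luminescence; control set: DMSO and 10 µM reference inhibitor; repeats: single test; reagent: PMA plus ionomycin mix as NF-kB-activating stimulus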
Each line names hits and unclear results; the compound was inactive in the other large screens.

CCn1c(C)nc2cc(-c3nc4n(n3)Cc3ccccc3-4)ccc21	HEK293 NFkB inh 93.1 (no result: D1 mod)
O=C(O)c1ccc(COCC(F)(F)C(F)F)o1	none (no result: D1 mod, HEK293 NFkB inh)
CCCn1c(SCC(N)=O)nnc1-c1ccco1	D1 mod -3.2 (no result: JNK3 blocker)
COc1ccc(-c2csc(NCc3ccco3)n2)cc1C	RORA act 49.1, SF-1 act 80.0
CC(=O)NC(CCS(C)(=O)=O)C(=O)N1CCc2ccccc21 (stereo not given)	none
C/C(N)=C(/C#N)C(=O)CSc1ccc2c(c1)OCCO2	SF-1 act 58
Cc1ccn2cc(C(=O)Nc3ccc4c(c3)OCCO4)nc2c1	D1 mod -4.5
COc1ccccc1CC(=O)Nc1ccc(O)cc1C(=O)O	none
O=C(Nc1ccccc1)OCCOc1ccccc1	none
Cc1sc(NC(=O)CSc2nnc(-c3ccc(F)cc3)o2)c(C#N)c1C	none
O=C(NC1=NCCS1)Nc1ccccc1	SF-1 act 86
Cc1cc2c(=O)n(CC(=O)N3CCN(c4ccc(F)cc4)CC3)cnc2s1	none
CCN(c1cccc(C)c1)c1ncnc2nc[nH]c12	none
O=c1[nH]c(Nc2nc3ccccc3o2)nc2c1CCCC2	D1 mod -6.42
CN1/C(=C\C(=O)c2cccs2)Sc2ccccc21	D1 mod -4.8
O=C(Nc1cccc(-c2cnc3ccccc3n2)c1)c1ccco1	RORA act 61, SF-1 act 55
Cc1nc(SCC(C)C)[nH]c(=O)c1Cc1ccccc1	none
C=CCn1c(Cc2csc(N)n2)nnc1SCC(=O)OCC	none
Nc1cc(C(=O)O)ccc1Nc1ccc(F)c(F)c1	none
CCOC(=O)C1CCCN(C(=O)c2ccc(OCC)cc2)C1 (stereo not given)	none
O=C(NCCN1CCOCC1)c1cc2ccccc2o1	none (no result: JNK3 blocker, D1 mod)
CCCCn1c(CN2CCN(c3ccc(F)cc3)CC2)nc2c1c(=O)n(C)c(=O)n2C	D1 mod -2.6
O=C(CCn1c(=O)c2ccccc2n(Cc2cc(=O)n3ccccc3n2)c1=O)NCc1ccco1	none
O=C(c1ccccc1)c1ccc(N2CCCC2)cc1	SF-1 act 77 (no result: JNK3 blocker)
CCCCOc1ccc(C(=O)Nc2cccc(C)n2)cc1	RORA act 55.3, SF-1 act 59.1
CCn1c(SCC(=O)c2cccs2)nnc1-c1ccco1	SF-1 act 54
CC(=O)NCc1ccc(C(=O)CSc2nnc(-c3ccncc3)n2Cc2ccccc2)o1	none
O=C(Nc1ccc2nc(-c3ccc(Br)o3)[nH]c2c1)c1ccco1	RORA act 55
CCn1c(=O)cc(SCC(=O)NCCCN2CCN(c3ccccc3F)CC2)c2ccccc21	D1 mod -3.5
CCn1c(SCC(N)=O)nnc1-c1ccco1	none
O=C(Nc1cccc2ccccc12)c1cnccn1	SF-1 act 63
Cc1ccc(CNc2ccc3c(c2)OCO3)cc1	D1 mod -4.97
COCCn1nnnc1C(c1ccccc1OC)N1CCc2ccccc2C1 (stereo not given)	none
COc1ccc(NC(=O)N(CCN2CCCC2)Cc2cc3cc(OC)c(OC)cc3[nH]c2=O)cc1	none
O=C(Nc1ccc(N2CCCC2)cc1)c1cccc(F)c1	D1 mod -4.9
Cc1ccc(N2C(=O)c3ccc(N)cc3C2=O)cc1C	RORA act 106.9, SF-1 act 64.1
CCCn1c(C)nc2c(c1=O)c1nc3ccccc3nc1n2-c1ccc2c(c1)OCCO2	none
Nc1nc2ccccc2n1C(=O)CCc1ccccc1	SF-1 act 67.3
O=c1c2ccccc2cnn1-c1nc2ccccc2s1	D1 mod -4.46, HEK293 NFkB inh 77.0
CCOC(=O)CCC(NC(=O)c1ccc(NCN2C(=O)c3ccccc3C2=O)cc1)C(=O)OCC (stereo not given)	JNK3 blocker 27.8
CC(C)=CC1C(C(=O)Nc2ccc(Br)cn2)C1(C)C (stereo not given)	none
COC(=O)C1=C(C)Nc2ncnn2C1c1ccc(OCc2ccccc2)cc1 (stereo not given)	none
CCc1cc2c(=O)c(-c3nc4ccccc4[nH]3)coc2cc1OC(=O)N1CCOCC1	none (no result: HEK293 NFkB inh)
CC(C)C(c1nnnn1Cc1ccccc1)N1CCN(Cc2ccc3c(c2)OCO3)CC1 (stereo not given)	none
O=C(CSc1nnnn1-c1ccccc1)NC(=O)Nc1ccc2c(c1)OCCO2	RORA act 52.5, SF-1 act 71.8 (no result: JNK3 blocker, D1 mod)
Cc1ccccc1-n1nc(C)c2cc(C(=O)NCc3cccnc3)sc21	JNK3 blocker 57.0, D1 mod -4.69
CC(C)(C)n1ncc2c(=O)n(CC(=O)NCCc3ccccc3)cnc21	none
COc1ccccc1NC(=O)C1=C(C)NC2=C(C(=O)CCC2)C1c1ccc2c(c1)OCO2 (stereo not given)	none
O=C(Nc1ccc(Cl)cc1)c1ccncc1	none (no result: JNK3 blocker, RORA act, SF-1 act, HEK293 NFkB inh)
CC1CC1C(=O)OCc1cc(=O)n2cc(Br)ccc2n1 (stereo not given)	SF-1 act 54.9
O=C(Nc1nnc(CCc2ccccc2)s1)c1ccco1	RORA act 54
OCc1cn(-c2ccccc2)nc1-c1ccc2c(c1)OCCO2	RORA act 73
CC1CCCCN1C(=O)c1cc(-c2ccc(Cl)c(Cl)c2)on1 (stereo not given)	RORA act 62
c1ccc2c(-c3nc(-c4ccncc4)no3)cccc2c1	SF-1 act 74.0 (no result: D1 mod)
O=C(O)CCCNS(=O)(=O)c1ccc(NCc2ccccc2)c(C(=O)O)c1	none
CNC(=O)c1c(NC(=O)c2nc3ccccc3s2)sc2c1CCC2	RORA act 96, SF-1 act 72
COc1cc(C)c(S(=O)(=O)N2CCCC2)cc1C	none
CC1(C)CC2CC(C)(CN2C(=O)c2cc(-c3ccccc3O)on2)C1 (stereo not given)	none
COc1cccc(NC(=O)CCSc2nnc3scc(-c4ccccc4)n23)c1	D1 mod 4.4 (no result: JNK3 blocker)
CSc1nc(C)cc(OCCNS(=O)(=O)c2cc(C)ccc2C)n1	none (no result: D1 mod, HEK293 NFkB inh)
O=C(CN1CCC(C(=O)c2ccc(Cl)cc2)CC1)Nc1ccc2c(c1)OCCO2	none
CC1(C)CCCN(C(=O)c2coc(=O)c(Br)c2)C1	none
CN(C)/C=C1\C(=O)c2ccc(N(C)C)nc2CC1c1ccccc1 (stereo not given)	none
Cc1cc(NC(=O)c2noc3c2CCCC3)n(-c2ccccc2)n1	none
COCCNC(=O)c1cc(-c2ccccc2OC)on1	RORA act 51.6, SF-1 act 70.7
Nc1nc(-c2ccco2)nn1C(=O)CCc1ccccc1	none
O=C(Nc1ccc(N2CCCC2=O)cc1)c1cccc(F)c1	none
Cc1cccc(-n2nnc(C(=O)NCc3ccc4c(c3)OCO4)c2N)c1	none
O=C(Nc1ccc2c(c1)OCO2)C1Cc2ccccc2CN1S(=O)(=O)c1cccs1 (stereo not given)	none (no result: D1 mod)
O=C(CCCn1c(SCC(=O)c2ccc(Cl)cc2)nc2ccccc2c1=O)NCc1ccco1	none (no result: JNK3 blocker)
Cc1nn(-c2ccccc2)c2sc(C(=O)OCN3C(=O)c4ccccc4C3=O)cc12	D1 mod 5.33
CC(=O)O[C@H]1C[C@@H]2CC[C@@H]3[C@H](CC[C@@]4(C)[C@H]3C[C@H]([N+]3(C)CCCCC3)[C@@H]4OC(C)=O)[C@@]2(C)C[C@@H]1[N+]1(C)CCCCC1	D1 mod 16.6 (no result: HEK293 NFkB inh)
O=C(Nc1ccc(CN2CCOCC2)cc1)c1cc2ccccn2n1	D1 mod -7.3
O=C(c1cc(-c2ccc(Cl)c(Cl)c2)on1)N1CCCCC1	RORA act 92.4
CC(C1CC1)N(C(=O)NC1CCS(=O)(=O)C1)c1ccccc1 (stereo not given)	none
CCNC(=O)CN(c1ccc(CC)cc1)S(C)(=O)=O	none (no result: JNK3 blocker, RORA act, SF-1 act, HEK293 NFkB inh)
O=C(Nc1ccccc1)OCC1CCCN2CCCCC12 (stereo not given)	none (no result: JNK3 blocker, RORA act, SF-1 act, HEK293 NFkB inh)
COc1ccc(-c2nc(CS(=O)CC(=O)NCc3ccco3)c(C)o2)cc1 (stereo not given)	none

Assay outcomes (PubChem BioAssay)
